IC50, inhibition and Ki data for 31 compounds are collected here from ChEMBL document CHEMBL1139083, “Discovery of 2-iminobenzimidazoles as a new class of trypanothione reductase inhibitor by high-throughput screening” (Bioorg Med Chem Lett, 2007).

SMILES strings stand for the structures. Bounds are passed on as bounds.

The nature of assay [1]: Inhibition of Trypanosoma brucei rhodesiense trypanothione reductase. In short, it runs like this:
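Automated photometric TR assay adapted to 384-well format. The rate of TNB formation was followed continuously at 412 nm for 15 min at room temperature.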

The test system of assay [2] is Trypanosoma brucei rhodesiense. The experiment in a line: Inhibition of Trypanosoma brucei rhodesiense trypanothione reductase at 25 uM.
The target of assay [3] is T1, Glutathione reductase, mitochondrial (Homo sapiens, UniProt P00390).
T1 sequence (P00390 whole entry): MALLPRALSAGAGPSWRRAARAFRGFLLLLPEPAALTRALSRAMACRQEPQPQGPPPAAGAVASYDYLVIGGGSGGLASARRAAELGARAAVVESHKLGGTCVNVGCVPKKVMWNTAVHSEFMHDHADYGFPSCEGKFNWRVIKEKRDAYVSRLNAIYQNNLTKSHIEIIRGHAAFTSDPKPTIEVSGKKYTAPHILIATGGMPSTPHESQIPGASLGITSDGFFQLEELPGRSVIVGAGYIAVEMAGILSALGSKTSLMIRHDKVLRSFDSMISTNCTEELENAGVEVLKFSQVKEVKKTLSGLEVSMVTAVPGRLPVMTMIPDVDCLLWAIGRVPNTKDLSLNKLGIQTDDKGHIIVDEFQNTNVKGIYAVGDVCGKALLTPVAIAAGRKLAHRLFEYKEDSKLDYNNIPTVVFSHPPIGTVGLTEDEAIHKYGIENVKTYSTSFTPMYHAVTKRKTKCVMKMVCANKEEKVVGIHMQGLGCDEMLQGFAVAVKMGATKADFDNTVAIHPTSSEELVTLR
The assay can be described thus: Inhibition of human glutathione reductase. The method, boiled down: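 GR assay adapted from the TR screening protocol, using higher enzyme and G[S]₂ levels because of the higher K_m. The rate of TNB formation was recorded continuously at 412 nm over 15 min at room temperature.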

Assay [4] concerns Trypanosoma brucei rhodesiense. The experiment in a line: Trypanocidal activity against Trypanosoma brucei rhodesiense. Type of assay: functional, organism-based.
The subject of assay [5] is HT-29. The experiment in a line: Cytotoxicity against human HT29 cells. In kind it is functional, cell-based.

By IC50 is commonly meant the concentration that gives 50% inhibition. The compound `N=c1n(CCCOc2ccccc2)c2ccccc2n1CCN1CCCCC1` registered an IC50 in assay [1] of 7 µM.

With `CCN(CC)CCn1c(=N)n(CCOc2ccccc2)c2ccccc21`, the midpoint of inhibition in assay [1], the IC50, lay at 8 µM. One may read the inhibition as how much of the control response was suppressed. Higher therefore signals a response far below the control. For the compound `CCCCn1c(=N)n(CC(O)c2ccc(Br)cc2)c2ccccc21` (stereo unspecified), in assay [2], the inhibition was 42%. For the same compound, in assay [1], the IC50 was over 100 µM. Regarding `N=c1n(CCN2CCCCC2)c2ccccc2n1CC(O)COc1ccccc1` (stereo unspecified), the half-inhibitory concentration (IC50) in assay [1] is 5 µM. As to `CC(=O)/N=c1/n(CCOc2ccccc2)c2ccccc2n1CCN1CCCCC1`, in assay [1], the IC50 was over 100 µM.

Consider `c1ccc(OCCNc2ccccc2NCCN2CCCCC2)cc1`, for which the IC50 in assay [1] was over 100 µM. As for `COc1ccc(C(O)Cn2c(=N)n(CCN3CCCCC3)c3ccccc32)cc1` (stereo unspecified), the inhibition in assay [2] worked out at 85%. In assay [1], this compound yielded an IC50 of 24 µM. For `N=c1n(Cc2ccccc2)c2ccccc2n1CC(O)c1ccc(Cl)cc1` (stereo unspecified), in that order: 32% and over 100 µM. `CCN(CC)CCn1c(=N)n(CC(=O)c2ccc(C)cc2)c2ccccc21` showed an inhibition in assay [2] of 91%. The IC50 in assay [1] stood at 7 µM. Regarding `CN1CCCC(n2c(=N)n(CCOc3ccccc3)c3ccccc32)C1` (stereo unspecified), the IC50 in assay [1] is over 100 µM. In assay [2], `C=CCn1c(=N)n(CCN(CC)CC)c2ccccc21` registered an inhibition of 31%. This compound had an IC50 in assay [1] of over 100 µM. Turning to `N=c1n(CCN2CCOCC2)c2ccccc2n1CC(O)COc1ccccc1` (stereo unspecified), the IC50 in assay [1] was over 100 µM. Same read-out and setting: the result for `CCN(CC)CCn1c(=N)n(CC(=O)c2ccc(Cl)c(Cl)c2)c2ccccc21` reads 10 µM; that for `Cc1ccc(C(O)Cn2c(=N)n(CCN(C)C)c3ccccc32)cc1` (stereo unspecified), 29 µM; that for `CCn1c(=N)n(CCOCCOCCn2c(=N)n(CC)c3ccccc32)c2ccccc21`, over 100 µM.

In assay [2], `CC(C)(C)C(O)Cn1c(=N)n(CCN2CCCCC2)c2ccccc21` (stereo unspecified) returned an inhibition of 66%. In assay [1], this compound gave an IC50 of over 100 µM. In the case of `CCN(CC)CCn1c(=N)n(CC(O)c2ccc(C)cc2)c2ccccc21` (stereo unspecified), in assay [1], the IC50 worked out at 19 µM.

Consider `N=c1n(CCOc2ccccc2)c2ccccc2n1CCN1CCCCC1`, for which 4 µM corresponded to half-maximal inhibition in assay [1] (IC50). The same measure, in the same setting: then `CCN(CC)CCn1c(=N)n(CC(=O)c2ccc(-c3ccccc3)cc2)c2ccccc21`, with 25 µM; and `Cc1ccc(C(O)Cn2c(=N)n(CCCN(C)C)c3ccccc32)cc1` (stereo unspecified), with 35 µM. In general, Ki refers to a dissociation constant, usually derived from enzyme kinetics or from competition with a known ligand. Consider `N=c1n(CCOCCOCCn2c(=N)n(Cc3ccccc3)c3ccccc32)c2ccccc2n1Cc1ccccc1`, for which the IC50 was over 100 µM in assay [3], 1.3 µM in assay [4], 144 µM in assay [5] and 4 µM in assay [1]. This compound also displayed a Ki in assay [1] of 1.9 µM. For the compound `CCN(CC)CCn1c(=N)n(CC(O)c2ccc(Cl)c(Cl)c2)c2ccccc21` (stereo unspecified), it took 9 µM to reach half-maximal inhibition in assay [1] (IC50).

Regarding `C=CCn1c(=N)n(CC(O)c2ccc(OCC)cc2)c2ccccc21` (stereo unspecified), the inhibition in assay [2] stood at 6%. The compound also yielded an IC50 in assay [1] of over 100 µM. `CN(C)CCn1c(=N)n(CC(O)c2ccc(Cl)c(Cl)c2)c2ccccc21` (stereo unspecified): the IC50 is over 100 µM in assay [3], 0.6 µM in assay [4], 46 µM in assay [5] and 10 µM in assay [1]. The inhibition in assay [2] is 92%. In assay [1], this compound returned a Ki of 5.4 µM. For `N=c1n(CCN2CCCCC2)c2ccccc2n1CC(O)c1ccc(Cl)c(Cl)c1` (stereo unspecified), the 50% inhibitory concentration (IC50) in assay [3] is over 100 µM; in assay [4] it was 0.2 µM; in assay [5], 9 µM; in assay [1] it was 4 µM. Also, in assay [1], the Ki was 3.6 µM. `Cc1ccc(C(O)Cn2c(=N)n(CCN3CCCCC3)c3ccccc32)cc1` (stereo unspecified): half-maximal inhibition in assay [1] (IC50) was put at 16 µM. The compound `Cc1ccc(OCC(O)Cn2c(=N)n(CCN3CCOCC3)c3ccccc32)cc1` (stereo unspecified) came in with a concentration for half-maximal inhibition (IC50) in assay [1] of over 100 µM. With `N=c1n(CCCCCOc2ccccc2)c2ccccc2n1CCN1CCCCC1`, the IC50 in assay [1] was determined as 8 µM.

`Cc1ccc(OCC(O)Cn2c(=N)n(CCN3CCCCC3)c3ccccc32)cc1` (stereo unspecified) displayed an IC50 in assay [1] of 9 µM. Still for that read-out and setting: then `N=c1n(CCN2CCCCC2)c2ccccc2n1CC(O)COc1ccc(Cl)cc1Cl` (stereo unspecified), with 5 µM; and `CCN(CC)CCn1c(=N)n(CCN(CC)CC)c2ccccc21`, with 59 µM.
